# Assay results of several laboratories.
# Observed: cell growth or viability
SMILES,cell line,method,concentration,time,quantity,result
NS(=O)(=O)c1ccc(-c2ccc(Nc3ccc(Cl)cc3)cc2)cc1,HEK-293T,MTT,100 µM,,viability,76%
c1cnc2c(c1)ccc1cccnc12,HEK-293T,MTT,12.5 µg/mL,24 h,viability,> 80%
NS(=O)(=O)c1ccc(-c2ccc(Nc3ccncc3)cc2)cc1,HEK-293T,MTT,100 µM,,viability,69%
O=c1c2c([nH]c3cc(Oc4ccc(OC(F)(F)F)cc4)ccc13)CCCC2,HepG2,MTT,,48 h,IC50,> 50 µM
Cc1ccc(N(C)c2ccc(NC(=O)CN(C)c3ccccc3N3CCCC3=O)cc2)nc1,HepG2,ATP luminescence,,48 h,CC50,> 40 µM
OCc1ccc(-c2nn(Cc3ccccc3)c3ccccc23)o1,HepG2,ATP luminescence,,,IC50,7.14 µM
CCN(c1ccc(C)cc1)c1ccc(NC(=O)CN(C)c2ccccc2N2CCCC2=O)cn1,HepG2,ATP luminescence,,48 h,CC50,> 40 µM
NS(=O)(=O)OC[C@H]1C[C@@H](Nc2ccnc3cc(-c4cccc(SC(F)(F)F)c4)nn23)[C@H](O)[C@@H]1O,HEK-293T,ATP luminescence,,24 h,EC50,0.296 µM
